Results of several laboratories.
Compare with care: the assays were run in different laboratories.
Cell line: HCT-116
Effect on: cell growth or viability

With `Cc1nc(Nc2ccc3c(c2)/C(=C/c2ccccc2)C(=O)N3C)c2ccccc2n1` the IC50 was 21.4 µM (MTT).
The IC50 of `COc1nc(NCc2cn(-c3ccc(C(N)=O)cc3)nn2)nc(OC)n1` is reported as 0.0797 µM (MTT; 72 h).
The IC50 of `COc1ccc(-c2cc(-c3ccc(OC)cc3)c3c(=O)n(C)c(=O)n(C)c3n2)cc1` is reported as 11.6 µM (MTT; 48 h).
For `C=C(F)C(=O)N1CCN(c2nc(OC[C@@H]3CCCN3C)nc3c2CCN(c2cccc4cccc(Cl)c24)C3)C[C@@H]1CC#N`, the IC50 was over 1 µM (ATP luminescence; 3D culture).
For `Cc1ccc(-c2cc(-c3ccc(Cl)cc3)c3c(=O)[nH]c(=O)[nH]c3n2)cc1`, the IC50 was 5.44 µM (MTT; 48 h).
For `COc1nc(NCc2cn(-c3ccc(NC(=O)c4ccc(C(F)(F)F)cc4)cc3)nn2)nc(OC)n1`, the IC50 was 0.0399 µM (MTT; 72 h).
For `Cc1nc(NC(=O)N2CCC[C@H]2C(N)=O)sc1-c1ccnc(C(C)(C)C(F)(F)F)c1`, the IC50 was 4.34 µM (MTT).
The IC50 of `COc1nc(NCc2cn(-c3ccc(NC(=O)c4ccc(Br)cc4)cc3)nn2)nc(OC)n1` is reported as 0.0566 µM (MTT; 72 h).
For `Cc1nc(N(Cc2ccccc2)c2ccc3c(c2)/C(=C/c2ccccc2)C(=O)N3Cc2ccccc2)c2ccccc2n1` (mixture of isomers), the IC50 was 0.98 µM (MTT).
For `Cc1nc2ccc(CN(C)c3ccc(C(=O)N[C@@H](CCC(=O)O)C(=O)O)s3)cc2c(=O)[nH]1`, the IC50 was 1.07 µM (MTT; 48 h).
